In ChEMBL document CHEMBL3763117, “Design, synthesis and biological evaluation of imidazo[2,1-b]thiazole and benzo[d]imidazo[2,1-b]thiazole derivatives as Mycobacterium tuberculosis pantothenate synthetase inhibitors” (Bioorg Med Chem, 2016):
Converted amounts (≈) assume the structure as drawn. The source made the active and inactive calls. The rule behind the calls is not given here.

Assays:
[1] = tested on: Mycobacterium tuberculosis; test: Antimycobacterial activity against Mycobacterium tuberculosis H37Rv ATCC 27294 after 7 days by microplate Alamar blue assay; type: functional; settings: H37Rv ATCC 27294, 168 h
Outline: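 MABA against M. tuberculosis H37Rv. Inoculum came from LJ medium, resuspended in 7H9-S (7H9, 0.1% casitone, 0.5% glycerol, OADC), adjusted to McFarland No. 1 and diluted 1:20. Two-fold dilutions spanned 50 to 0.78 µg/mL, in duplicate. Plates ran 7 days at 37 °C, then alamar blue was added overnight. MIC was the lowest concentration preventing the blue-to-pink change.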

Pantothenate synthetase = molecular target: T1, Pantothenate synthetase (Mycobacterium tuberculosis, UniProt P9WIL5); test: Inhibition of Mycobacterium tuberculosis pantothenate synthetase using pantoic acid as substrate and beta-alanine as reactant assessed as NAD+ formation by spectrophotmetry in presence of NADH
T1 sequence (P9WIL5 whole entry): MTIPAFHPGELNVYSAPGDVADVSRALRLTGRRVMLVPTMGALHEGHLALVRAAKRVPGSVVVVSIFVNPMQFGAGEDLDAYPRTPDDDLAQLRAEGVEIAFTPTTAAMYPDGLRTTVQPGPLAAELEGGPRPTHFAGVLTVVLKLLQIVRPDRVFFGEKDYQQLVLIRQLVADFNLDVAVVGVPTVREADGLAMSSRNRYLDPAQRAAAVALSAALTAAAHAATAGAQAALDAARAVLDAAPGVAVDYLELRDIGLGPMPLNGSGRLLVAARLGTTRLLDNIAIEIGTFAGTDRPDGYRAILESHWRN
Outline: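 Recombinant MTB PS (panC, Rv3602c) expressed in E. coli BL21(DE3). Coupled assay in 100 mM HEPES pH 7.8: 0.4 mM NADH, 5 mM pantoic acid, 5 mM β-alanine, 10 mM ATP, 10 mM MgCl2, 1 mM phosphoenolpyruvate, with myokinase, pyruvate kinase and lactate dehydrogenase. Compounds were tested from 25 µM downward. Reaction was started with PS; NADH depletion was read at 340 nm at 37 °C, background-corrected.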

[2] = Cytotoxicity against mouse RAW264.7 cells assessed as inhibition of cell viability at 50 uM after 72 hrs by MTT assay; type: cell-based; settings: read-out: INH
Outline: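 RAW 264.7 mouse macrophages were exposed to compound at 50 µM for 72 h. Viability was read as MTT conversion to formazan.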

[3] = tested on: Mycobacterium tuberculosis; test: Antimycobacterial activity against nutrient starved Mycobacterium tuberculosis H37Rv assessed as reduction in bacterial load at 10 ug/ml incubated for 7 days measured after 28 days by microplate reader analysis; type: functional
Outline: (§1)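 H37Rv grown in 7H9/OADC, pelleted, washed twice and resuspended in PBS. It was starved in sealed bottles at 37 °C for 6 weeks. Cultures were exposed to drug at 10 µg/ml for 7 days at 37 °C. Ten-fold dilutions to 10^-6 in 7H9/OADC were plated in triplicate and incubated 28 days at 37 °C without agitation. Wells with visible growth were scored and MPN calculated.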

Mycobacterium marinum [4] = test: Antimycobacterial activity against Mycobacterium marinum ATCC BAA-535 infected in Zebra fish model assessed as reduction in bacterial load at 10 mg/kg, po administered for 7 days measured after 14 days by MPN assay; type: functional
Outline: (§2)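 Adult zebra fish infected with M. marinum ATCC BAA-535 (grown at 30 °C in Middlebrook 7H9 broth). Oral treatment began 7 days post infection and ran for 7 days. Fish were then sacrificed and homogenised in 7H9 broth. Homogenate was serially diluted to 10^-6, plated in 48-well plates and incubated at 30 °C. Bacterial count was by MPN.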

[5] = tested on: Mycobacterium tuberculosis; test: Antimycobacterial activity against nutrient starved Mycobacterium tuberculosis H37Rv assessed as reduction in bacterial load for 7 days measured after 28 days by microplate reader analysis; type: functional; outline: as §1
Mycobacterium marinum [6] = test: Antimycobacterial activity against Mycobacterium marinum ATCC BAA-535 infected in Zebra fish model assessed as reduction in bacterial load at 5 mg/kg, po administered for 7 days measured after 14 days by MPN assay; type: functional; outline: as §2

Compound	MIC [1] [µM]	IC50 (Pantothenate synthetase) [nM]	cytotoxicity at 72 h, 50 µM [2] [%]	Activity [3] [deltalog10CFU/ml]	Activity (Mycobacterium marinum [4])	MIC [5] [µg/mL]	Activity (Mycobacterium marinum [6]) [deltalog10CFU/ml]
COc1cc(/C=N/NC(=O)c2c(C)nc3sc4ccccc4n23)cc(OC)c1OC	29.4 (≈ 12.5 µg/mL)	2070	16.2	–	–	–	–
Cc1nc2sccn2c1C(=O)N/N=C/c1ccc(C(F)(F)F)cc1	17.7 (≈ 6.25 µg/mL)	670	12.8	–	–	–	–
Cc1nc2sc3ccccc3n2c1C(=O)NNC(=O)C1CCCCC1	17.5 (≈ 6.25 µg/mL)	2910	45.4	–	–	–	–
Cc1nc2sc3ccccc3n2c1C(=O)NNC(=O)c1ccccc1	35.7 (≈ 12.5 µg/mL)	1100	29.7	–	–	–	–
Cc1nc2sccn2c1C(=O)NNC(=O)c1cccc2ccccc12	17.8 (≈ 6.25 µg/mL)	640	27.5	–	–	–	–
Cc1ccc(C(=O)NNC(=O)c2c(C)nc3sccn23)cc1	5.96 (≈ 1.87 µg/mL)	4990	39.2	2.1	–	–	–
Cc1nc2sccn2c1C(=O)N/N=C/c1ccccc1	23.2 (≈ 6.6 µg/mL)	580	23.1	–	–	–	–
Cc1nc2sccn2c1C(=O)NCc1ccccc1	11.5 (≈ 3.13 µg/mL)	1060	12.7	–	–	–	–
NNC(=O)c1ccncc1 [ISONIAZID]	0.72 (≈ 0.0987 µg/mL)	> 25000	–	1.1	1.8 deltalog10CFU/ml	0.05 (≈ 0.365 µM)	–
Cc1nc2sc3ccccc3n2c1C(=O)NNC(=O)c1cccc2ccccc12	15.6 (≈ 6.25 µg/mL)	1390	32	–	–	–	–
Cc1nc2sccn2c1C(=O)N/N=C/c1ccc(N(C)C)cc1	38.2 (≈ 12.5 µg/mL)	2500	6.75	–	–	–	–
Cc1nc2sc3ccccc3n2c1C(=O)NCc1ccccc1	19.4 (≈ 6.25 µg/mL)	840	6.62	–	–	–	–
CC1(C)S[C@@H]2[C@H](NC(=O)[C@H](N)c3ccc(O)cc3)C(=O)N2[C@H]1C(=O)O	–	–	–	–	inactive	–	–
Cc1nc2sc3ccccc3n2c1C(=O)N/N=C/c1ccccc1	9.35 (≈ 3.13 µg/mL)	2150	34.6	–	–	–	–
Cc1nc2sccn2c1C(=O)NNC(=O)c1ccc(Oc2ccccc2)cc1	7.96 (≈ 3.12 µg/mL)	1230	2.98	–	–	–	–
Cc1nc2sccn2c1C(=O)N/N=C/c1ccc(Br)cc1	34.4 (≈ 12.5 µg/mL)	1200	22.2	–	–	–	–
Cc1nc2sc3ccccc3n2c1C(=O)NNC(=O)c1ccc(Oc2ccccc2)cc1	3.53 (≈ 1.56 µg/mL)	530	10.4	–	1.5 deltalog10CFU/ml	–	–
Cc1nc2sc3ccccc3n2c1C(=O)Nc1ccccc1	40.7 (≈ 12.5 µg/mL)	1030	33.2	–	–	–	–

Compound	MIC [1] [µM]	IC50 (Pantothenate synthetase) [nM]	cytotoxicity at 72 h, 50 µM [2] [%]	Activity [3] [deltalog10CFU/ml]	Activity (Mycobacterium marinum [4])	MIC [5] [µg/mL]	Activity (Mycobacterium marinum [6]) [deltalog10CFU/ml]
Cc1nc2sccn2c1C(=O)NNC(=O)C1CCCCC1	20.4 (≈ 6.25 µg/mL)	5380	31.2	–	–	–	–
Cc1nc2sc3ccccc3n2c1C(=O)N/N=C/c1ccc(C(F)(F)F)cc1	16.5 (≈ 6.65 µg/mL)	5310	16.1	–	–	–	–
COc1cc(/C=N/NC(=O)c2c(C)nc3sccn23)cc(OC)c1OC	33.4 (≈ 12.5 µg/mL)	5610	1.17	–	–	–	–
Cc1nc2sccn2c1C(=O)NNC(=O)c1ccccc1	40.1 (≈ 12 µg/mL)	5310	10.3	–	–	–	–
CO[C@H]1/C=C/O[C@@]2(C)Oc3c(C)c(O)c4c(O)c(c(/C=N/N5CCN(C)CC5)c(O)c4c3C2=O)NC(=O)/C(C)=C\C=C\[C@H](C)[C@H](O)[C@@H](C)[C@@H](O)[C@@H](C)[C@H](OC(C)=O)[C@@H]1C [RIFAMPIN]	–	–	–	2.1	–	0.1 (≈ 0.122 µM)	1.9
Cc1nc2sccn2c1C(=O)NC1CCCCC1	11.8 (≈ 3.12 µg/mL)	2000	32.1	–	–	–	–
COc1c(N2C[C@@H]3CCCN[C@@H]3C2)c(F)cc2c(=O)c(C(=O)O)cn(C3CC3)c12 [MOXIFLOXACIN]	–	–	–	–	–	0.78 (≈ 1.94 µM)	2.9
Cc1nc2sc3ccccc3n2c1C(=O)Nc1ccc(Br)cc1	16.2 (≈ 6.25 µg/mL)	520	20.9	–	–	–	–
Cc1ccc(C(=O)NNC(=O)c2c(C)nc3sc4ccccc4n23)cc1	17.1 (≈ 6.25 µg/mL)	5830	53	–	–	–	–
COc1ccc(NC(=O)c2c(C)nc3sccn23)cc1	20.7 (≈ 5.96 µg/mL)	5830	58.7	–	–	–	–
CC[C@@H](CO)NCCN[C@@H](CC)CO [ETHAMBUTOL]	7.64 (≈ 1.56 µg/mL)	> 25000	–	–	–	–	–
Cc1nc2sccn2c1C(=O)Nc1ccc(Br)cc1	2.32 (≈ 0.78 µg/mL)	690	32.3	2	–	–	–
Cc1nc2sc3ccccc3n2c1C(=O)NC1CCCCC1	19.9 (≈ 6.25 µg/mL)	1020	13.4	–	–	–	–
Cc1nc2sc3ccccc3n2c1C(=O)N/N=C/c1ccc(Br)cc1	15.1 (≈ 6.25 µg/mL)	1020	10.1	–	–	–	–
Cc1nc2sc3ccccc3n2c1C(=O)N/N=C/c1ccc(N(C)C)cc1	4.13 (≈ 1.56 µg/mL)	1460	12.1	–	–	–	–
CCOc1ccc(NC(=O)c2c(C)nc3sc4ccccc4n23)cc1	42 (≈ 14.7 µg/mL)	2100	52.7	–	–	–	–
Cc1nc2sccn2c1C(=O)Nc1ccccc1	12.1 (≈ 3.12 µg/mL)	740	14.1	–	–	–	–
